Source: ChEMBL document CHEMBL1828539, “Development of a novel furocoumarin derivative inhibiting NF-κB dependent biological functions: design, synthesis and biological effects” (Eur J Med Chem, 2011)
The source made the active and inactive calls. The calls are words filed in the database; no cut-off is given here.

Key:
IB3-1 [1] = assay: Inhibition of NFkappa B in human IB3-1 cells assessed as inhibition of TNF-alpha-induced IL8 protein release at 10 uM after 24 hrs relative to control; format: cell-based
How it was run: (§1)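 IB3-1 CF cells in LHC-8 with 5% FBS treated 24 h with compound plus TNF-α (80 ng/ml). IL-8 released into the culture supernatant measured by singleplex bead immunoassay (Bio-Plex): sample incubated with anti-IL-8 beads, then detection antibody, then streptavidin-phycoerythrin, read against cytokine standards as pg/ml; n = 3.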

IB3-1 [2] = assay: Inhibition of NFkappa B in human IB3-1 cells assessed as inhibition of TNF-alpha-induced IL8 protein release at 50 uM after 24 hrs relative to control; format: cell-based; how it was run: as §1
IB3-1 [3] = assay: Inhibition of NFkappa B in human IB3-1 cells assessed as inhibition of TNF-alpha-induced IL8 mRNA accumulation at 10 uM after 24 hrs by RT-PCR analysis relative to control; format: cell-based
How it was run: (§2)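 IB3-1 CF bronchial cells (ΔF508/W1282X, adeno12/SV40-immortalized) grown in LHC-8 with 5% FBS, without gentamycin, at 37 °C. Exposed to compound and TNF-α (80 ng/ml) for 24 h. Total RNA extracted with TRIzol, oligo(dT)-primed AMV reverse transcription, then 40-cycle real-time PCR with IL-8 primers. IL-8 mRNA expressed relative to uninduced IB3-1 cells; n = 3.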

IB3-1 [4] = assay: Inhibition of NFkappa B in human IB3-1 cells assessed as inhibition of TNF-alpha-induced IL8 mRNA accumulation at 50 uM after 24 hrs by RT-PCR analysis relative to control; format: cell-based; how it was run: as §2
IB3-1 [5] = assay: Inhibition of NFkappa B in human IB3-1 cells assessed as inhibition of TNF-alpha-induced IL8 mRNA accumulation at 30 uM after 24 hrs by RT-PCR analysis relative to control; format: cell-based; how it was run: as §2
[6] = Inhibition of reconstituted NF-KB p50-p65 heterodimer/DNA interaction after 20 mins by EMSA
How it was run: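 p50 (10 ng) plus p65 (10 ng) human NF-κB proteins preincubated 20 min at room temperature with varying compound concentrations in buffer TF, 5% glycerol, 1 mM DTT. 0.25 ng 32P-labeled NF-κB site oligo then added for a further 20 min. Bound and free probe separated on 6% native polyacrylamide gel (0.25× TBE, 200 V); autoradiography.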

IB3-1 [7] = assay: Inhibition of NFkappa B in human IB3-1 cells assessed as inhibition of TNF-alpha-induced IL8 protein release at 30 uM after 24 hrs relative to control; format: cell-based; how it was run: as §1
[8] = Inhibition of NF-KB p50 subunit/DNA interaction after 20 mins by EMSA
How it was run: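 Human NF-κB p50 protein (10 ng) preincubated 20 min at room temperature with varying compound concentrations in buffer TF plus 5% glycerol, 1 mM DTT. Then 0.25 ng 32P-labeled double-stranded NF-κB consensus oligo (5'-CGC TGG GGA CTT TCC ACG G-3') added for 20 min more. Complexes resolved on 6% polyacrylamide gel in 0.25× TBE at 200 V; autoradiography.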

Compound	inhibition (IB3-1 [1])	inhibition (IB3-1 [2])	inhibition (IB3-1 [3])	inhibition (IB3-1 [4])	inhibition (IB3-1 [5])	inhibition [6]	inhibition (IB3-1 [7])	inhibition [8]
Cc1c(CC(=O)NC(Cc2ccccc2)C(=O)O)c(=O)oc2c(C)c3occ(C(C)(C)C)c3cc12 (racemic)	inactive	Active	inactive	Active	Active	Active	Active	–
Cc1c(CC(=O)N[C@@H](Cc2ccccc2)C(=O)O)c(=O)oc2cc3occ(C(C)(C)C)c3cc12	–	–	–	–	–	Active	–	Active
Cc1c(CC(=O)NC(Cc2ccccc2)C(=O)O)c(=O)oc2cc3occ(C(C)(C)C)c3cc12 (racemic)	–	–	–	–	–	Active	–	Active
